In ChEMBL document CHEMBL3853297, “Synthesis and biological evaluation of 4-(2-fluorophenoxy)-3,3'-bipyridine derivatives as potential c-met inhibitors” (Eur J Med Chem, 2016):

What was measured:
[1] = Cytotoxicity against human MKN45 cells after 72 hrs by MTT assay; conditions: MKN-45, 72 h
[2] = Cytotoxicity against human HT-29 cells after 72 hrs by MTT assay; assay type: functional, cell-based; conditions: HT-29, 72 h
Procedure, shortened: (§1)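 Cells grown in MEM with 10% FBS; about 4×10^3 cells per well of 96-well plate, 24 h at 37 °C, 5% CO2, then test compounds at indicated final concentrations for 72 h. Each tested three times; IC50 as mean ± SD.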

[3] = Cytotoxicity against human A549 cells after 72 hrs by MTT assay; conditions: A549, 72 h
[4] = Cytotoxicity against human MDA-MB-231 cells after 72 hrs by MTT assay; assay type: functional, cell-based; conditions: MDA-MB-231, 72 h; procedure, shortened: as §1

Structure (SMILES)	IC50 [1]	IC50 [2]	IC50 [3]	IC50 [4]
O=C(Nc1ccc(Oc2ccncc2-c2cccnc2)c(F)c1)c1nn(-c2ccc(F)cc2)c(=O)c2ccccc12	320 nM	990 nM	820 nM	–
O=C(Nc1ccc(Oc2ccncc2-c2cccnc2)c(F)c1)C1=NN(c2ccc(F)c(F)c2)c2ccccc2S1(=O)=O	90 nM	1550 nM	1300 nM	34 nM
O=C(Nc1ccc(Oc2ccncc2-c2cccnc2)c(F)c1)c1ccnn(-c2ccc(F)cc2)c1=O	3120 nM	4770 nM	2880 nM	5200 nM
COc1ccc(-n2nc(C(=O)Nc3ccc(Oc4ccncc4-c4cccnc4)c(F)c3)c(=O)n(C)c2=O)c(OC)c1	2820 nM	890 nM	890 nM	3270 nM
Cn1cc(-c2ccc(F)cc2)cc(C(=O)Nc2ccc(Oc3ccncc3-c3cccnc3)c(F)c2)c1=O	7100 nM	11200 nM	8300 nM	11900 nM
O=C(Nc1ccc(Oc2ccncc2-c2cccnc2)c(F)c1)c1nn(-c2cccc(F)c2)c(=O)c2ccccc12	27 nM	410 nM	1750 nM	72 nM
COc1ccc(Nc2cc(Nc3ccc(Oc4ccncc4-c4cccnc4)c(F)c3)ncn2)cc1	1010 nM	4110 nM	2140 nM	–
Cn1cc(-c2ccccc2)cc(C(=O)Nc2ccc(Oc3ccncc3-c3cccnc3)c(F)c2)c1=O	5400 nM	7420 nM	7600 nM	9500 nM
Cn1c(=O)c(C(=O)Nc2ccc(Oc3ccncc3-c3cccnc3)c(F)c2)nn(-c2cccc(C(F)(F)F)c2)c1=O	1950 nM	510 nM	460 nM	3980 nM
Cn1c(=O)c(C(=O)Nc2ccc(Oc3ccncc3-c3cccnc3)c(F)c2)nn(-c2ccc(F)c(Cl)c2)c1=O	10100 nM	4780 nM	12500 nM	11300 nM
Fc1ccc(Nc2cc(Nc3ccc(Oc4ccncc4-c4cccnc4)c(F)c3)ncn2)cc1	160 nM	330 nM	710 nM	14100 nM
Cn1c(=O)c(C(=O)Nc2ccc(Oc3ccncc3-c3cccnc3)c(F)c2)nn(-c2ccccc2F)c1=O	4780 nM	2100 nM	610 nM	6760 nM
Cn1c(=O)c(C(=O)Nc2ccc(Oc3ccncc3-c3cccnc3)c(F)c2)nn(-c2ccc(Cl)cc2)c1=O	1600 nM	440 nM	930 nM	3220 nM
Fc1ccc(Nc2cc(Nc3ccc(Oc4ccncc4-c4cccnc4)c(F)c3)ncn2)cc1F	80 nM	2320 nM	7630 nM	6770 nM
O=C(Nc1ccc(Oc2ccncc2-c2cccnc2)c(F)c1)c1ccnn(-c2ccc(Cl)cc2)c1=O	4230 nM	4560 nM	6560 nM	4840 nM
Cn1c(=O)c(C(=O)Nc2ccc(Oc3ccncc3-c3cccnc3)c(F)c2)nn(-c2c(Cl)cccc2Cl)c1=O	3930 nM	780 nM	720 nM	9690 nM
O=C(Nc1ccc(Oc2ccncc2-c2cccnc2)c(F)c1)c1nn(-c2ccccc2)c(=O)c2ccccc12	90 nM	1240 nM	7900 nM	8200 nM
Fc1cc(Nc2cc(Nc3cccc(Cl)c3)ncn2)ccc1Oc1ccncc1-c1cccnc1	30 nM	690 nM	180 nM	90 nM
O=C(Nc1ccc(Oc2ccncc2-c2cccnc2)c(F)c1)c1nn(-c2ccc(Cl)cc2)c(=O)c2ccccc12	430 nM	710 nM	1020 nM	–
COc1ccc(-n2nc(C(=O)Nc3ccc(Oc4ccncc4-c4cccnc4)c(F)c3)c3ccccc3c2=O)cc1	740 nM	–	6800 nM	10400 nM
Fc1cc(Nc2cc(Nc3ccc(Cl)cc3)ncn2)ccc1Oc1ccncc1-c1cccnc1	240 nM	980 nM	1610 nM	–
O=C(Nc1ccc(Oc2ccncc2-c2cccnc2)c(F)c1)C1=NN(c2cccc(F)c2)c2ccccc2S1(=O)=O	3 nM	430 nM	900 nM	10 nM
COc1cc(Nc2cc(Nc3ccc(Oc4ccncc4-c4cccnc4)c(F)c3)ncn2)cc(OC)c1	1750 nM	1130 nM	560 nM	4240 nM
Fc1cc(Nc2cc(Nc3ccccc3)ncn2)ccc1Oc1ccncc1-c1cccnc1	6300 nM	880 nM	410 nM	2740 nM
O=C(Nc1ccc(Oc2ccncc2-c2cccnc2)c(F)c1)C1=NN(c2ccccc2C(F)(F)F)c2ccccc2S1(=O)=O	27 nM	190 nM	120 nM	46 nM
